# Measurements from PubChem BioAssay AID504392 (Broad Institute, 2011).
# Activity calls are given as the source filed them.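 The calls were made as follows: active = fitted curve rising past 10% caspase activation at or below the top valid dose; inactive = activity opposite to the expected rise, or the rest.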
# Experiment: apoptosis induction in mouse embryonic fibroblasts – cell-based, wild-type MEF, caspase luminescence, dry powder, set 2, counter-screen for Bcl2-A1 inhibitor project, dose response (AID 504392)
# Method in brief: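 test system = wild-type mouse embryonic fibroblasts, not A1–BIM primed | buffer or medium = RPMI-1640, 10% FBS | times = 3 h compound at 37 °C, 1 h reagent at RT | signal = luminescence with CaspaseGlo caspase reagent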
smiles,measurement,value
C/C1=C/C(=O)O[C@@H]2C[C@@H](CC[C@H](C)/C=C\CC1)O[C@@](O)(C1CSC(=O)N1)C2 (stereo partly specified),outcome,inactive
